Measurements taken from publication PMC5604209 (Journal of Cancer, 2017).

Assays:
Abl (WT) = Abl (WT) (Homo sapiens, UniProt P00519); experiment: HTRF kinase enzyme assay; type: biochemical
How it was run: (§1)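 Recombinant kinases were assayed by HTRF KinEASE-TK in 50 mM HEPES pH 7.0, 0.1 mM Na3VO4, 0.01% BSA, 5 mM MgCl2, 1 mM DTT. Compound was made as an 11-point 3-fold series from a 1 mM DMSO stock and mixed with kinase for 5 min. […] Anti-TK cryptate plus streptavidin-XL665 was added for 1 h at 23 °C before TR-FRET read-out. IC50 is the mean of three independent duplicate runs.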

Abl (T315I) = Abl (T315I) (Homo sapiens, UniProt P00519, T315I); experiment: HTRF kinase enzyme assay; type: biochemical
c-Kit = c-Kit (Homo sapiens, UniProt P10721); experiment: HTRF kinase enzyme assay; type: biochemical
How it was run: as §1

VEGFR2 = VEGFR2 (Homo sapiens, UniProt P35968); experiment: HTRF kinase enzyme assay; type: biochemical
How it was run: as §1

PDGFRβ = PDGFRβ (Homo sapiens, UniProt P09619); experiment: HTRF kinase enzyme assay; type: biochemical
How it was run: as §1

EGFR = EGFR (Homo sapiens, UniProt P00533); experiment: Kinase enzyme assay; type: biochemical
Abl enzyme [1] = biological target: T1, Abl enzyme (Homo sapiens, UniProt P00519); experiment: Kinetic mechanism of inhibition versus ATP; type: biochemical
Abl enzyme [2] = biological target: T1, Abl enzyme; experiment: Time-dependent inhibition and reversibility; type: biochemical
Ba/F3-Bcr-abl^WT = experiment: Cell proliferation assay; type: cell-based, murine; details: Mus musculus, 72 h, read-out: Cell growth inhibition IC50
How it was run: (§2)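 Cells were grown in DMEM or RPMI-1640 with 10% FBS and penicillin/streptomycin at 37 °C, 5% CO2. PBMC were isolated on Ficoll-Paque, and Ba/F3 Bcr-Abl lines were stably transfected. Cells were seeded at low density. DMSO stocks were 3-fold diluted from 10 mM to 0.3 nM, then into serum-free medium before addition. After 72 h, CellTiter-Glo (adherent; RT 10 min) or CellTiter-Blue (suspension; 4 h) was read. IC50 is the mean of three independent duplicate experiments.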

Ba/F3-Bcr-abl^T315I = experiment: Cell proliferation assay; type: cell-based, murine; details: Mus musculus, 72 h, read-out: Cell growth inhibition IC50
How it was run: as §2

Kasumi-1 = experiment: Cell proliferation assay; type: cell-based; details: Homo sapiens, Kasumi 1, 72 h, read-out: Cell growth inhibition IC50
How it was run: as §2

MV-4-11 = experiment: Cell proliferation assay; type: cell-based; details: read-out: Cell growth inhibition IC50; MV-4-11, acute myeloid leukemia, 72 hours
How it was run: as §2

HL-60 = experiment: Cell proliferation assay; type: cell-based; details: Homo sapiens, HL-60, 72 h, read-out: Cell growth inhibition IC50
How it was run: as §2

MKN-45 = experiment: Cell proliferation assay; type: cell-based; details: Homo sapiens, MKN-45, 72 h, read-out: Cell growth inhibition IC50
How it was run: as §2

PC-3 = experiment: Cell proliferation assay; type: cell-based; details: Homo sapiens, PC-3, 72 h, read-out: Cell growth inhibition IC50
How it was run: as §2

SMMC-7721 = experiment: Cell proliferation assay; type: cell-based; details: Homo sapiens, SMMC-7721, 72 h, read-out: Cell growth inhibition IC50
How it was run: as §2

Human PBMC = experiment: Cell proliferation assay; type: cell-based; details: read-out: Cell growth inhibition IC50, human lymphocyte, 72 hours
How it was run: as §2

[3] = biological target: phosphorylation of Bcr-Abl (Homo sapiens, UniProt P00519+P11274); experiment: Western blot, K562 and KU812 cells; type: cell-based; details: for phosphorylation of Bcr-Abl kinase: 1 hour
How it was run: (§3)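 K562 or KU812 cells (1×10⁶ per well) were plated overnight at 37 °C, 5% CO2. They were treated 1 h with a concentration series, or with 100 nM for 0–24 h; 0.1% DMSO served as control. BCA-normalized lysates were run on 10% SDS-PAGE and transferred to PVDF. Blots were blocked in TBS-0.1% Tween-20 with 5% BSA, then probed with phospho-specific primaries (2 h RT or 4 °C overnight) and HRP anti-rabbit (1 h RT). Detection was by ECL.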

phosphorylation of Crkl = experiment: Western blot, K562 and KU812 cells; type: cell-based, human; details: 100 nM, 1 hour
How it was run: as §3

[4] = test system: phosphorylated ERK1/2 and STAT5; experiment: Western blot, K562 and KU812 cells; type: cell-based, human
How it was run: as §3

K562 cells [5] = experiment: Apoptosis by Annexin V / 7-AAD flow cytometry; type: cell-based, human; details: 10 μM, 24 hours
How it was run: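 K562 cells treated 24 h at 37 °C with test compound (0.1, 1.0 or 10 μM) or 0.1% DMSO. Cells were washed twice in PBS and resuspended in binding buffer with PE-Annexin V and 7-AAD for 15 min at RT in the dark. They were then diluted in binding buffer and read on a Guava flow cytometer. Early and late apoptotic fractions were scored.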

K562 cells [6] = experiment: Cell cycle by propidium; type: cell-based, human; details: 1 nM, 24 hours
How it was run: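 After 24 h exposure of K562 cells to test compound or DMSO, cells were washed in cold PBS and fixed overnight in ice-cold 70% ethanol. They were stained 1 h at 37 °C in PBS with 0.25 mg/mL RNase and 0.025 mg/mL propidium iodide. Cells were read on a Guava flow cytometer, and G1, S and G2/M fractions were quantified.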

[7] = Pharmacokinetic studies in rats; type: in vivo; details: female, SD, rat, serum, po, 5 mg/kg
How it was run: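 Female SD rats (5–6 weeks) received a single 5 mg/kg oral dose. Blood was sampled serially from 2 min to 24 h, and serum was separated by centrifugation and stored at −80 °C. Serum levels were measured by LC-MS/MS, and T1/2, Tmax, Cmax and AUC0-INF were derived.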

[8] = test system: liver CYP450 enzymes (all tested enzymes); experiment: Liver CYP450 enzyme inhibition; type: in vitro ADME
K562 xenograft = experiment: K562 tumor xenograft in nude mice; type: in vivo; details: for tumor growth inhibition: p < 0.05
How it was run: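 Female athymic nude mice (5–6 weeks) were implanted subcutaneously in the right flank with K562 cells in 100 µL serum-free medium. Once tumors reached about 150–300 mm³, mice were randomized (10 per group) to vehicle or test compound at 5, 15 or 45 mg/kg by daily oral gavage. Caliper volume (w²×l)/2 and body weight were recorded every 2–3 days. TGI was taken versus vehicle, with t-test.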

KU812 xenograft = experiment: KU812 tumor xenograft in nude mice; type: in vivo; details: 30 mg/kg QD; for treated mice with complete tumor regression: p < 0.01
[9] = PK/PD in K562 xenograft model: compound concentration in tumor; type: in vivo, nude mice; details: nude, mouse, tumor tissue, po, 15 mg/kg
How it was run: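 In nude mice bearing K562 xenografts, tumor tissue was collected 2 h after one oral dose (5 or 15 mg/kg) of test compound. Compound concentration in tumor samples was quantified by LC-MS/MS.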

[10] = test system: phosphorylation of Bcr-Abl and ERK1/2; experiment: PK/PD in K562 xenograft model: Western blot of tumor samples; type: in vivo, nude mice; details: single oral dose 15 mg/kg, 2 hours
How it was run: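 K562 xenografts in nude mice were given a single oral dose of test compound (5 or 15 mg/kg). Tumors were harvested 2 h later, and lysates were probed by Western blot with antibodies to phospho-Bcr-Abl and phospho-ERK1/2.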

Sequence of c-Kit (P10721 26-976): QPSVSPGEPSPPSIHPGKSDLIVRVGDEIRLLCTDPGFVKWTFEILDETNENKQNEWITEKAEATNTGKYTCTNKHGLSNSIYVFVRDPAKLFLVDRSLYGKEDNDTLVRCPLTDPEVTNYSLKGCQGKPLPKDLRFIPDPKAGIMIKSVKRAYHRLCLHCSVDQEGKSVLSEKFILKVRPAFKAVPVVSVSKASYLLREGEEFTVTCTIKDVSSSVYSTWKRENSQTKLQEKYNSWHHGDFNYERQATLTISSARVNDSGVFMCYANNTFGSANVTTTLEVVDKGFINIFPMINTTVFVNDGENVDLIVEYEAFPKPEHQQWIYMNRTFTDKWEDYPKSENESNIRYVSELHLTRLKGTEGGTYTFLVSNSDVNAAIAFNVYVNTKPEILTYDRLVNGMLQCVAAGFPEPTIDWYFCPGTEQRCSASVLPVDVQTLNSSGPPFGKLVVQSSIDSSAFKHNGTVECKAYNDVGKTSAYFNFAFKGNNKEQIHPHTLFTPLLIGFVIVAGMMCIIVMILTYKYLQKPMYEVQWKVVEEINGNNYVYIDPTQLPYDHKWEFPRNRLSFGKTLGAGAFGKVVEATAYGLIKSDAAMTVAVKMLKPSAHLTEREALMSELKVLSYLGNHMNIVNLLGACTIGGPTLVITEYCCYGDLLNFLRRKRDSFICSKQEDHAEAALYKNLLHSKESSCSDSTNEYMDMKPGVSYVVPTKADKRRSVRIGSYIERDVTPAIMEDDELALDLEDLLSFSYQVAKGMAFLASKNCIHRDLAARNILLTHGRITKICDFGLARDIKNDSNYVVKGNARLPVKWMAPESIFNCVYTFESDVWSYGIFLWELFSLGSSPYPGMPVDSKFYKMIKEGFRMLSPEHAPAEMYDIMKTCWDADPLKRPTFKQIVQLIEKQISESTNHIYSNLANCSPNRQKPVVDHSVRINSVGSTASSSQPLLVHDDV
Sequence of PDGFRβ (P09619 33-1106): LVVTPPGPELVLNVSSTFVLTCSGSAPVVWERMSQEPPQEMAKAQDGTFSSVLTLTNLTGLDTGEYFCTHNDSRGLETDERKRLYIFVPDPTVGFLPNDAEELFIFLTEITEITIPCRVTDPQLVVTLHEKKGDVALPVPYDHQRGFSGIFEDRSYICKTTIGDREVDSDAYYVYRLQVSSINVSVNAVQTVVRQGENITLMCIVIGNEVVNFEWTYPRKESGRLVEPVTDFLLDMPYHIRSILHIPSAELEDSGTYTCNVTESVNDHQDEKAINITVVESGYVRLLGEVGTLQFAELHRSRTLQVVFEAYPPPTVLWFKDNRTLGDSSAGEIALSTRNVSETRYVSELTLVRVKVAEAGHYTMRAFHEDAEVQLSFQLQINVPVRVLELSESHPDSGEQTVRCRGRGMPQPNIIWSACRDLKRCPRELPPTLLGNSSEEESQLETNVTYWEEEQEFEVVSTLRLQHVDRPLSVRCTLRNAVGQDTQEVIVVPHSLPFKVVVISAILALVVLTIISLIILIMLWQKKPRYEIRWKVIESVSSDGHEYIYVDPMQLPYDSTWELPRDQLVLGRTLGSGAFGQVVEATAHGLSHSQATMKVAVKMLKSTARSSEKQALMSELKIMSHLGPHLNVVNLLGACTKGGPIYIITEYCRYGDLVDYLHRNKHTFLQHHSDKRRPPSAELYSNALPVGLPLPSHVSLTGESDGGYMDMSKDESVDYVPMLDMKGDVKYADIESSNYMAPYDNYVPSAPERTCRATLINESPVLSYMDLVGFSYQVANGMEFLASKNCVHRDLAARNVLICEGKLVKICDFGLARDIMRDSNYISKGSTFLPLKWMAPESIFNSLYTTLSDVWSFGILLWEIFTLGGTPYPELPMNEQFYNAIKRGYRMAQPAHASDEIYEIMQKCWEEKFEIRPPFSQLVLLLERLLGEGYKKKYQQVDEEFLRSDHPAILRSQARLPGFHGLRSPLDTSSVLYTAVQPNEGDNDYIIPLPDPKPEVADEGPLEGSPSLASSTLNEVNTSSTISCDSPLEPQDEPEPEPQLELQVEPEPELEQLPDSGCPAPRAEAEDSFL
Sequence of VEGFR2 (P35968 20-1356): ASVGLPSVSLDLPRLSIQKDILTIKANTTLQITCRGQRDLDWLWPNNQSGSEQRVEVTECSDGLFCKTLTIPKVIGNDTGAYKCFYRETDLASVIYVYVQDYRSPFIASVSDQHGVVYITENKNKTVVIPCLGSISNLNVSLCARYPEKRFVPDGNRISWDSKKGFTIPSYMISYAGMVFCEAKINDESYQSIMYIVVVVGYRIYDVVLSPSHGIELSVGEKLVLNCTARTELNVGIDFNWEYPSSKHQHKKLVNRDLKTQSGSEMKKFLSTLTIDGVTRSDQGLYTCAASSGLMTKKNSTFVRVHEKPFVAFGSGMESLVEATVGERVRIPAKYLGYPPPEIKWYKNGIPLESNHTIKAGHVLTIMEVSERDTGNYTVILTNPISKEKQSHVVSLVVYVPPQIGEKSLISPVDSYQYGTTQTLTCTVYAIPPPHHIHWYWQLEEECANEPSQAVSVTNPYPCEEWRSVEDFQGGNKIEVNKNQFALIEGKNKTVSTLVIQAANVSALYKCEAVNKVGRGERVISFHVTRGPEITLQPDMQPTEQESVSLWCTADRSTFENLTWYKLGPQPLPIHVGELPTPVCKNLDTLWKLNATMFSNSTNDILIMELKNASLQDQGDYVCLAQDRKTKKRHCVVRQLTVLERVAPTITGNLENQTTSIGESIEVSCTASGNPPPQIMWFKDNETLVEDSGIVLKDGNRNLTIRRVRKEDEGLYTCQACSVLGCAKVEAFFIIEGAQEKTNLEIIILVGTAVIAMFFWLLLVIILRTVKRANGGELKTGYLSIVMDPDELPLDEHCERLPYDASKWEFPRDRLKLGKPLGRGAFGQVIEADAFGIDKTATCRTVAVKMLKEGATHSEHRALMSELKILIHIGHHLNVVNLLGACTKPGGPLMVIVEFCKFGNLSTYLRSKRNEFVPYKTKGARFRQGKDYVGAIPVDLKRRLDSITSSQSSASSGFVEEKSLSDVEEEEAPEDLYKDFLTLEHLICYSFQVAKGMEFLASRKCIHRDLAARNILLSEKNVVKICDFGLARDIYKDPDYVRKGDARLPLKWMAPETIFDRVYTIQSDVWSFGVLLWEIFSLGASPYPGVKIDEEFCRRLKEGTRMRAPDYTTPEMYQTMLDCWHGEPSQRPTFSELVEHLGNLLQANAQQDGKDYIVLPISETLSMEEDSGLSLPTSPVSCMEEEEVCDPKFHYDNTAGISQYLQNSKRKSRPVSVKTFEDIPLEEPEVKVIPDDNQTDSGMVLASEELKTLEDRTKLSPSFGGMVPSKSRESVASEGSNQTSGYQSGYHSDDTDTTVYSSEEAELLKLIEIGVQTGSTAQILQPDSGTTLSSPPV
Sequence of EGFR (P00533 25-1210): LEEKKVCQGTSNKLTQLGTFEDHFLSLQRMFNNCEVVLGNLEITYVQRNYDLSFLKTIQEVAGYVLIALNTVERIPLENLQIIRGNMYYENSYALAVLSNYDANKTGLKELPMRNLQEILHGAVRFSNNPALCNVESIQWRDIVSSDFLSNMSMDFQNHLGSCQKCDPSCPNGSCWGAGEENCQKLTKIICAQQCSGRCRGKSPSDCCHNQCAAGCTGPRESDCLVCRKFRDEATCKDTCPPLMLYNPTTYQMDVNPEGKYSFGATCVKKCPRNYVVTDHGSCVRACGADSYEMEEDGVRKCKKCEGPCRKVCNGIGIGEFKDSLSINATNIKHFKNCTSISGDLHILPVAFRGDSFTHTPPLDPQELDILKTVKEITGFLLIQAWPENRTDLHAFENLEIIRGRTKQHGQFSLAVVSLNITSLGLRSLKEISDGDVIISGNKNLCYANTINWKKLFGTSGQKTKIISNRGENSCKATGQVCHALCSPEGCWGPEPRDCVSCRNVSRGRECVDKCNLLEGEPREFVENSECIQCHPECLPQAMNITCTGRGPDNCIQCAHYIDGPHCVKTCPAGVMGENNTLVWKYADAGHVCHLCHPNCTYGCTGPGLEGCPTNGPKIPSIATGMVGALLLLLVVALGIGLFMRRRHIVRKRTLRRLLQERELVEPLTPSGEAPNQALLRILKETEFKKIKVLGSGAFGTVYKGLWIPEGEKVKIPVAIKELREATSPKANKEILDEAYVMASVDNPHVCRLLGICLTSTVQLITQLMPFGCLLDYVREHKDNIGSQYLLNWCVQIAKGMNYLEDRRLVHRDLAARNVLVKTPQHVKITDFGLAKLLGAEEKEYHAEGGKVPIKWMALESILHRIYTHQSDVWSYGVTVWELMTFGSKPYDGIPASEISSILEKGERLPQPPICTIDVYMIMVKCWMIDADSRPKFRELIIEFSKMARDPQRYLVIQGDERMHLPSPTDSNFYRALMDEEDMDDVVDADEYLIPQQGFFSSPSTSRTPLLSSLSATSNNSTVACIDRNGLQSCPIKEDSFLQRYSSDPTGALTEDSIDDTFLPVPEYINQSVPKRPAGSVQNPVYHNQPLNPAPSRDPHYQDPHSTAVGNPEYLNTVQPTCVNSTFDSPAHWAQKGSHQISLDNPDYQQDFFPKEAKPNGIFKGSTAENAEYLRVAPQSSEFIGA

Work on `Cc1ccc(NC(=O)c2ccc3c(c2)CC[C@@H]3N2CCN(C)CC2)cc1C#Cc1cnc2ccc(Cl)nn12` [CT-721, (S)-N-(3-((6-chloroimidazo[1,2-b]pyridazin-3-yl)ethynyl)-4-methylphenyl)-1-(4-methylpiperazin-1-yl)-2,3-dihydro-1H-indene-5-carboxamide] yielded an IC50 (Abl (WT)) of 21.3 ± 1.1 nM, an IC50 (Abl (T315I)) of 65 ± 6.2 nM and an IC50 (c-Kit) of 9.2 nM. The IC50 (VEGFR2) was 48.9 nM, the IC50 (PDGFRβ) was 106 nM and the IC50 (EGFR) was 130 nM. The Ki (Abl enzyme [1]) was 7.3 nM, the “Ki'” value (Abl enzyme [1]; enzyme-ATP complex) was 775 nM and the koff (Abl enzyme [2]) was 5.37e-05 s⁻¹. The IC50 (Abl enzyme [2]; IC50 for Abl kinase, Normal (no preincubation, 0 min)) was 12.1 nM, the “decrease of IC50 after preincubation” value (Abl enzyme [2]; from 12.1 nM to 1.3 nM, 120 min) was 9 fold and the IC50 (Ba/F3-Bcr-abl^WT) was 1.6 ± 0.3 nM. The IC50 (Ba/F3-Bcr-abl^T315I) was 18.5 ± 12 nM, the IC50 (Kasumi-1) was 53 ± 6 nM and the IC50 (MV-4-11) was 232 ± 55 nM. For the same compound, the IC50 (HL-60) was 1000 to 10000 nM, the IC50 (MKN-45) was 1000 to 10000 nM and the IC50 (PC-3) was 1000 to 10000 nM. The IC50 (SMMC-7721) was 1000 to 10000 nM, the IC50 (Human PBMC) was 1000 to 10000 nM and the “phosphorylation of Bcr-Abl kinase” value ([3]; 10 nM) was “significantly suppressed”. The “phosphorylation of Bcr-Abl kinase” value ([3]; 100 nM) was “totally blocked”, the “duration of blockage of phosphorylation of Bcr-Abl and Crkl” value ([3]; time course, 100 nM) was “at least 24 hours” and the “phosphorylation of Crkl” value (phosphorylation of Crkl) was “significantly inhibited”. For the same compound, the “levels of phosphorylated ERK1/2 and STAT5” value [4] was “dose-dependently repressed”, the late-phase apoptosis (K562 cells [5]) was “late-phase apoptosis was also observed” and the cell cycle arrest (K562 cells [6]) was “pronounced G0/G1 phase arrest”. The AUC(0-inf) [7] was 5420 ng·h/mL, the Cmax [7] was 303 ng/mL and the Tmax [7] was 6.67 h. For the same compound, the half-life [7] was 8.83 h, the IC50 [8] was > 10000 nM and the tumor growth inhibition (K562 xenograft; K562 xenograft, 5 mg/kg PO QD) was 51.4%. For the same compound, the tumor growth inhibition (K562 xenograft; K562 xenograft, 15 mg/kg PO QD, 12 days) was 76%, the “mice completely cured, tumors disappeared completely” value (K562 xenograft; K562 xenograft, 45 mg/kg PO QD, 9 days, p < 0.01) was 90% and the “body weight of xenograft mice” value (K562 xenograft; K562 xenograft, 5, 15 and 45 mg/kg) was “without causing significant bodyweight loss”. The tumor growth (KU812 xenograft; after 5 days) was “notably inhibited with partial regression observed”, the “treated mice with complete tumor regression” value (KU812 xenograft; after 8 days) was 50% and the “treated mice with complete tumor regression” value (KU812 xenograft; after 18 days) was 80%. For the same compound, the “body weight of xenograft mice” value (KU812 xenograft; compared to the vehicle group) was “no significant body weight loss”, the concentration at 2 h [9] was 254 ng/mL and the “Bcr-Abl and ERK phosphorylation in tumor” value [10] was “almost complete inhibition”.
